# Screening results from PubChem BioAssay.
# Rows were chosen to be rich in hits. Some 4.9% of all compounds tested hit in one or more screens of this group.
# STAT3 activator: STAT3 signaling activation. U3A cells, IL-6 STAT3-luciferase reporter, luminescence; 100% = signal with IL-6 EC80 alone. activation (% of control), % at 5.6 µM. 190,000 tested, 0.91% active. AID 871;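 active = activation above the screen-wide mean of compound activation plus 3 SD, cut at about 130% in these data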;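 note: 0% = background luminescence of wells with medium and substrate only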
#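 Material: STAT3-luciferase reporter U3A cells; Probe or stimulus: IL-6 (33 ng/mL); Incubation: compound pre-incubation 1 h before IL-6, then 6 h stimulation at 37 °C; Technique: luminescence from STAT3-driven luciferase reporter; Evaluation: % activation versus median of IL-6-stimulated wells; Controls: IL-6-only high control.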
# STAT1 inh: reduces IFN-gamma driven STAT1 reporter signal; 200,000 tested, 0.35% active; AID 920; inhibition, % at 5.5 µM; NIH 3T3 STAT1-luciferase reporter, luminescence;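 active = inhibition above a set limit, the mean inhibition across all tested compounds plus 3 SD, cut at about 34% in these data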;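 note: 0% = IFN-gamma with DMSO and 100% = IFN-gamma with 300 µM nifuroxazide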
# STAT3 blocker: STAT3 signaling inhibition | 190,000 tested, 0.89% active | AID 862 | U3A cells, IL-6 STAT3-luciferase reporter, luminescence; host cell line lacks STAT1 | inhibition, % at 5.5 µM;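 active = inhibition above the mean inhibition across all screened compounds plus 3 SD, cut at about 44% in these data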;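 note: 0% = DMSO only wells and 100% = 100 µM nifuroxazide control wells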
# APP 5'UTR act: activates APP 5'UTR luciferase reporter | SH-SY5Y APP 5'UTR luciferase reporter, luminescence; zero percent = DMSO vehicle wells | activation, % at 2 µM | 190,000 tested, 1% active;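 active = activation above a set limit, based on mean plus 3 SD of controls, cut at about 140% in these data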
# NF-kB expr up: compounds increasing NF-kB expression in human neuronal cells; NF-kB reporter expression; stronger effect = higher value; AID 1239; fold change at 12.5 µM; 190,000 tested, 1.6% active; in the data active = fold change above about 3.3
# STAT1 activator: STAT1 signaling activation; NIH 3T3 STAT1-luciferase reporter, IFN-gamma, luminescence; 100% = IFN-gamma alone, no compound; 200,000 tested, 2.6% active; AID 932; activation (% of control), % at 5.5 µM;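 active = activation above the screen-wide mean activation plus 3 SD, cut at about 130% in these data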;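 note: raw ratio to IFN-gamma control signal so 100% means no change and 0% no light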
# The depositor's hits bear a star; / = no result shown.
SMILES,STAT3 activator,STAT1 inh,STAT3 blocker,APP 5'UTR act,NF-kB expr up,STAT1 activator
CC(=O)N1NC(=Nc2ccccc2)SC1(C)C,82,15,23,-20,0.69,85
O=C(NN=C1C2CC3CC1CC(Cl)(C3)C2)c1cccs1,97,-31,5,141*,1.4,128
O=c1c2cn[nH]c2[nH]c(=S)n1-c1cccc(Cl)c1,96,8,13,-12,1.6,92
Cc1nc(NC2=NCN(CCc3ccccc3)CN2)nc2c(C)cccc12,158*,-2,-67,54,/,102
Clc1ccccc1N/N=C/c1ccc2c(c1)OCO2,106,-39,-3,114,3.1,135*
COc1ccc(Nc2nc3ccc(OC)cc3s2)cc1,95,-32,11,39,2.5,130*
c1ccc2oc(SCc3nc4ccccc4s3)nc2c1,138*,-42,-41,122,3.1,139*
CC1=NC(=O)C(N=Nc2cccc3ccccc23)N1c1ccccc1 (stereo not drawn),159*,4,-68,-9,/,96
CCOC(=O)C1=C(C)N(C)C(=O)NC1c1cc2c(cc1[N+](=O)[O-])OCO2 (stereo not drawn),101,-6,1,5,1.2,104
COc1cc(/C=N/NC(=O)c2cccnc2)ccc1OCC(=O)Nc1ccccc1Cl,104,-39,-3,-1,0.87,136*
CCOC(=O)Cn1nc(C)n(-c2c(C)cccc2C)c1=O,106,8,-3,10,1,93
C=CCOc1ccc(/C=N/Nc2ccccn2)cc1OC,88,-44,22,91,2.5,138*
CC(C)(C)C(=O)Nc1ccc2oc(-c3cc(F)c(F)cc3Cl)nc2c1,100,-45,1,112,4.3*,142*
O=C1c2cccc3c(N4CCCCC4)ccc(c23)C(=O)N1c1cccc(O)c1,100,-32,2,25,2,130*
CC(=O)Nc1ccc(/C=C/c2ccc3c([N+](=O)[O-])cccc3n2)cc1,96,-42,7,65,1.1,136*
C=CCC(O)(CC=C)C(C)N (stereo not drawn),101,-8,6,-8,1.5,106
CCS(=O)(=O)N1CCN(CC(=O)NC2CCCCC2)CC1,109,-1,-8,13,1.1,99
CC(C)(C)c1ccc(OCc2ccc(C(=O)N/N=C/c3ccc([N+](=O)[O-])cc3)o2)cc1,111,-34,-8,21,1.3,131*
CCOC(=O)N1CCN(C(=O)Cn2ccc3c(OC)cccc3c2=O)CC1,/,12,/,-20,1.1,88
COCCn1c(C)cc(C2=NNC(=Nc3ccccc3)SC2)c1C,77,-47,30,155*,0.33,143*
O=c1[nH]c(CSc2nc(-c3ccc(F)cc3)cs2)nc2ccccc12,109,-5,-14,-9,1,104
CC(C)CCSc1nc2ccccc2[nH]1,91,-31,11,100,1.1,129*
CN(C)/C=N/NC(=O)c1ccccc1,95,-6,8,0,1.1,103
COc1ccc(C(=O)NCC(=O)OCC(=O)N2N=C(c3ccc(Cl)cc3)CC2c2ccco2)cc1OC (stereo not drawn),85,-4,21,21,1.1,103
CC(=O)c1cc(C#N)c(SCc2ccc([N+](=O)[O-])cc2)nc1C,98,4,7,18,1.4,96
SMILES,STAT3 activator,STAT1 inh,STAT3 blocker,APP 5'UTR act,NF-kB expr up,STAT1 activator
CN1CCc2c(n(CC(O)CN3CCN(CCO)CC3)c3ccccc23)C1=O (stereo not drawn),96,1,7,-7,1.1,99
CCOC(=O)CSc1nc2cc(OCC)ccc2cc1C#N,95,-24,13,168*,2.2,124
CC(C)c1ccc(NC(=O)c2cc(Br)ccc2Br)cc1,97,-6,8,-17,1.3,105
Cc1cc(Cl)ccc1OC(C)C(=O)Nc1ccc([N+](=O)[O-])cn1 (stereo not drawn),105,5,-3,9,0.79,96
COc1ccc(NC2=Nc3ccccc3CC2)cc1,122,-33,-19,102,3.7*,132*
CC(Sc1ccc2c(c1)OCCO2)C(=O)Nc1ccc(N2CCOCC2)cc1 (stereo not drawn),96,-5,7,12,1.2,105
O=C(c1cnc(-c2ccc(Cl)cc2)s1)c1ccc(Cl)cc1Cl,98,-5,4,-6,1.6,104
c1ccc(-c2nnsc2Sc2ccccn2)cc1,101,-25,1,-8,1,120
Cc1ccc(N2CC(C(=O)Nc3ccc(S(=O)(=O)Nc4nccc(C)n4)cc3)CC2=O)cc1 (stereo not drawn),100,-7,7,-5,1,105
COCc1c(CCl)cnc(C)c1O,97,0,9,-9,1.2,100
COc1cccc(CNc2cnc3ccccc3c2)c1O,73,6,35,93,7.6*,95
CC(=O)c1c(C)c(C)c2n1CCn1c(C)ccc1-2,/,/,/,2,/,/
COc1ccc(NC(=O)c2ccc3nccnc3c2)cc1,86,-36,20,82,3.1,131*
Cc1cc2nn(-c3ccccc3)nc2cc1NC(=O)c1cccs1,105,-47,-2,29,2.1,143*
O=C(CSc1nc2ccc(Cl)cc2[nH]1)N1CCN(C(=O)c2ccco2)CC1,100,-1,-5,-11,0.94,100
O=C(N/N=C/c1ccccc1C(F)(F)F)c1ccc(O)cc1,115,-33,-14,45,1.7,130*
Cc1c(/C=C/C(=O)c2ccccc2O)cnn1C,112,-14,-9,91,3.9*,112
Nc1c(C(=O)N2CCOCC2)sc2nc3c(cc12)CCC3,90,-26,14,109,3.4*,122
COc1cc(NC(=O)c2cc(-c3cccs3)on2)cc(OC)c1OC,92,-1,14,-2,1.1,100
O=C(CN1CCCCCC1)Nc1cccc([N+](=O)[O-])c1,92,-9,16,13,1.1,106
Cc1ccc(NC(=O)COC(=O)CNC(=O)c2ccc(Br)cc2)c(C)c1,93,0,12,-18,1.1,100
COc1cc(C2NC(=O)NC(c3ccccc3)=C2C(C)=O)cc(Cl)c1OCC(=O)O (stereo not drawn),106,1,2,0,1.3,99
COc1ccc(-c2csc(NC(=O)c3ccccc3NS(=O)(=O)c3ccc(F)c(F)c3)n2)cc1,37,63*,79*,6,0.8,40
O=C(CCCCn1c(=O)c2ccccc2n(Cc2ccccc2F)c1=O)NC1CCN(Cc2ccccc2)CC1,104,2,-3,9,0.97,97
CC(=O)c1cc(N2CCOCC2)ccc1[N+](=O)[O-],101,-7,3,10,5.6*,104
